TAAR1 antagonist: human TAAR1 antagonism; inhibition, % at 3 µM; 1.5% of 360,000 active; CHO RD-HGA16 TAAR1, Fluo-8 calcium fluorescence, antagonist; AID 624466; Q96RJ0;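 active means inhibition above a per-plate cutoff, the mean inhibition of test compounds on that plate plus 3 SD, cut at about 49% in these data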;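 further: 0% = DMSO plus EC80 beta-PEA response and 100% = DMSO alone without agonist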
Target sequence (Q96RJ0 whole entry, looked up): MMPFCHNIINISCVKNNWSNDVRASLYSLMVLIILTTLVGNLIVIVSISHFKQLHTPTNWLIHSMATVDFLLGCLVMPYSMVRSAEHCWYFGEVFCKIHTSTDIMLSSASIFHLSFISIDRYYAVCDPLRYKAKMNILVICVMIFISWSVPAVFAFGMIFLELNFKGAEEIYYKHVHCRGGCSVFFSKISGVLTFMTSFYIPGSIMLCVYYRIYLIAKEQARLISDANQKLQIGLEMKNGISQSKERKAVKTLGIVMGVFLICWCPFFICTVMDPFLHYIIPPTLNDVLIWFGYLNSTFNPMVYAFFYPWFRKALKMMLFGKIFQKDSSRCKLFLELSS
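Material: CHO RD-HGA16 cells bearing hTAAR1; compound dosing: one-point dosing, 3 µM nominal final; schedule: dye loading 75 min at 37 °C, then 30 min room temperature; measured by: calcium fluorescence with Fluo-8; control set: vehicle and agonist controls; replication: n of 1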
OX1R antag-1: human HCRTR1 antagonism; CHO/OX1R cells, Fluo-8 calcium fluorescence, orexin A; inhibition, % at 5 µM; 0.43% of 330,000 active;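 active means inhibition above its plate's threshold, mean inhibition of all tested compounds on the plate plus 3 SD, cut at about 37% in these data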;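 further: 0% = orexin A challenge wells and 100% = SB-334867-A antagonist wells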
OX1R antag-2: blocks the human orexin 1 receptor. OX1R-expressing cells, FRET antagonist read-out. inhibition, % at 6.6 µM. 1.8% of 330,000 active; in the data active means inhibition mostly above about 38%, no sharp cut-off; inactive means mostly below about 40%;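 further: 0% = agonist challenge alone and 100% = reference antagonist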
GPR7 antagonist: blocks human GPR7 receptor signaling. 1.1% of 290,000 active. inhibition, % at 4.4 µM. P48145. AID 1861. GPR7-expressing cells, fluorescence antagonist assay; in the data active means inhibition above about 16%, passing the limit was not always enough;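 further: cells stimulated with the agonist NPW; 0% = agonist with vehicle and 100% = vehicle without agonist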
Target sequence (P48145 whole entry, looked up): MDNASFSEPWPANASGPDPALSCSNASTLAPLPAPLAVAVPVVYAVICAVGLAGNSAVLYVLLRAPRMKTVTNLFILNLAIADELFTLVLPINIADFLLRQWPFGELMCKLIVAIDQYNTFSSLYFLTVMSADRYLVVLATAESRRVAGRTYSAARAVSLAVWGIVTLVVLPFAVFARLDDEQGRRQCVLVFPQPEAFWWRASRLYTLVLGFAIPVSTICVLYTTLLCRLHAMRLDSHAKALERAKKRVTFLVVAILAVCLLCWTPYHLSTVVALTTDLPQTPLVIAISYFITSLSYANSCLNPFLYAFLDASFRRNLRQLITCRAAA
TAAR1 agonist: agonists of human TAAR1; activation, % at 3 µM; 0.99% of 360,000 active; Q96RJ0; CHO RD-HGA16 TAAR1, Fluo-8 calcium fluorescence; vehicle wells 0%, saturating PEA agonist 100%;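 active means activation above the mean activation of all test compounds in the run plus 3 SD, cut at about 38% in these data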
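Benchmarks: low control DMSO, high control PEA (EC100); System: CHO RD-HGA16 cells carrying human TAAR1 plus Gα16; Detection: Fluo-8 fluorescence, 5 s baseline then 140 s kinetic read; Schedule: 17-24 h plating, Fluo-8 75 min 37 °C, 30 min RT; Read-out basis: % activation from peak over basal fluorescence ratio, DMSO-to-PEA scaled.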
CHO parental Ca: counter-screen: ATP calcium response change in parental CHO cells; 0.63% of 330,000 active; parental CHO-K1, ATP-induced calcium, Fluo-8 fluorescence; inhibition, % at 5.6 µM;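 active means inhibition above that plate's mean sample inhibition plus 3 SD, cut at about 26% in these data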;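 further: 0% = ATP-challenged DMSO wells and 100% = DMSO wells without ATP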
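Measured by: calcium-sensitive Fluo-8 fluorescence / Test system: CHO parental line / Controls: ATP-challenged DMSO wells low, unchallenged DMSO wells high / Measure: % inhibition / Compound: single nominal dose of 5.6 µM per compound / Replicates: single well per compound, no replicates / Reagent: ATP as calcium-mobilizing challenge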
OX1R HTRF conf: confirmation of human orexin 1 receptor antagonists, HTRF format; shares compounds with OX1R antag-2; OX1R-expressing cells, HTRF antagonist assay; inhibition, % at 6.6 µM; 49% of 1,800 active; AID 492964; in the data active means inhibition above about 55%;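 further: CHO cells expressing OX1R stimulated with orexin A at about EC80; 0% = agonist challenge alone and 100% = reference antagonist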
CHO-K1 HTRF cnt: counter-screen for OX1R antagonists: effect in parental CHO-K1 cells | 48% of 1,800 active | HTRF counterscreen | shares compounds with OX1R antag-2 | inhibition, % at 6.6 µM; in the data active means inhibition above about 17%;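 further: 0% = agonist challenge with vehicle and 100% = vehicle alone without agonist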
Active calls of the source: *; . = not tested or not shown. In the library only some 4.6% were active in any assay of this set; here they are far more common.

SMILES	TAAR1 antagonist	OX1R antag-1	OX1R antag-2	GPR7 antagonist	TAAR1 agonist	CHO parental Ca	OX1R HTRF conf	CHO-K1 HTRF cnt
O=C(NNc1c2ccccc2nc2ccccc12)c1ccccc1O	54*	1	84*	-1	10	4	61*	1
Fc1cccc(NC(=S)NCCc2ccccc2)c1	-13	-18	30	3	29	1	.	.
CCOc1ccc(-c2cc(N)n(S(=O)(=O)c3cccc4nsnc34)n2)cc1	-5	-39	18	-8	-3	-25	.	.
O=C(Nc1ccccc1)c1cccc(N2C(=O)C3C4C=CC(C5CC45)C3C2=O)c1 (stereo not given)	24	-22	7	-10	8	-30	.	.
COc1ccccc1NC(=O)COC(=O)c1ccc(S(=O)(=O)N2CCCCCC2)cc1	-1	-5	4	.	6	3	.	.
CCN(CC(=O)Nc1ccc2c(c1)OCCO2)C(=O)c1ccc(Cl)cc1Cl	-27	-21	7	.	1	-27	.	.
O=C(CSc1ncn[nH]1)Nc1c(Br)cc([N+](=O)[O-])cc1Br	-4	-5	96*	-14	2	-1	41	45*
Cc1cc(C)c(C#N)c(SCc2nnc(-c3ccccc3)o2)n1	4	23	81*	0	2	-11	43	2
COc1ccc2nc(NC(=O)c3cccnc3SC)sc2c1	4	12	88*	1	3	-11	77*	10
Nc1cc2c(cc1Br)-c1c(C(=O)O)cccc1C2O (stereo not given)	-10	.	.	.	8	.	.	.
Cc1cccn2c(=O)c3cc(C(=O)NC(C)C)c(=N)n(Cc4ccncc4)c3nc12	-3	-27	84*	-14	-1	-14	50	57*
COC(=O)c1cc(C(=O)OCC(=O)NC2CCS(=O)(=O)C2)cc([N+](=O)[O-])c1 (stereo not given)	-21	-14	84*	-1	1	-12	43	47*
Nc1c(-c2ccccc2)c(CN2CCOCC2)nn1-c1cccc([N+](=O)[O-])c1	-7	-23	85*	-14	0	-12	32	29*
O=c1c2ccccc2nc2n1CC/C2=C\N1CCN(c2ccc([N+](=O)[O-])cc2)CC1	0	-12	94*	.	1	-6	32	23*
C#CC(C)OCC1CNC(=S)O1 (stereo not given)	3	.	.	.	1	.	.	.
COc1ccc(C(=O)N/C(=C/c2cccnc2)C(=O)N2CCCCCC2)cc1OC	-9	-13	6	14	1	-23	.	.
O=C(NCCN1CCOCC1)c1cc([N+](=O)[O-])cc([N+](=O)[O-])c1	-2	-6	78*	-14	2	-11	50	72*
CCn1c2ccccc2c2cc(NC(=O)c3cc(C)on3)ccc21	-32	16	88*	-5	6	-2	64*	7
COC(=O)[C@H]1C[C@@H]1[C@H](NS(=O)(=O)c1ccc2ccccc2c1)c1ccccc1	7	-6	79*	-8	9	-32	36	3
Cc1c(Cc2ccccc2)[n+](=O)c2ccccc2n1[O-]	-16	.	.	.	0	.	.	.
COc1cccc(-n2cc(CN(C)Cc3nc(Cc4cccc(F)c4)no3)cn2)c1	-12	-22	11	0	0	-19	.	.
COC(=O)c1cc(=O)c2c(C)nc(C(Cl)(Cl)Cl)nc2[nH]1	-17	-7	79*	-6	8	-8	46	15
Cc1cc(N)cc(C)c1-c1c(Br)cc(N)cc1Br	10	.	.	.	-2	.	.	.
Cn1nnc(NC(=O)c2ccc([N+](=O)[O-])cc2Cl)n1	5	16	94*	-14	4	15	66*	53*
COc1ccc(N(C)C(=O)CCS(=O)(=O)c2cccc3nonc23)cc1	-11	-30	117*	3	8	-14	46	49*
SMILES	TAAR1 antagonist	OX1R antag-1	OX1R antag-2	GPR7 antagonist	TAAR1 agonist	CHO parental Ca	OX1R HTRF conf	CHO-K1 HTRF cnt
CCCn1c(=O)c(C(=O)NNC(=O)c2cccc([N+](=O)[O-])c2)c(O)c2ccccc21	-10	-21	24	-9	-1	-7	.	.
COc1ccccc1CNC(=O)CCS(=O)(=O)c1cccc2nonc12	-2	-31	83*	-3	7	-8	31	32*
O=C(CSC1=NCCS1)Nc1cccc(F)c1	-1	-12	19	-1	1	-16	.	.
OC(COc1ccccc1)Cn1c2ccccc2c2ccccc21 (stereo not given)	-19	-7	11	-2	8	-4	.	.
NS(=O)(=O)c1ccc(N/N=C/c2ccccc2C(=O)O)c([N+](=O)[O-])c1	-15	-7	161*	-7	2	3	40	74*
CC1(C(=O)Nc2ccc3c(c2)OCO3)CCN1C(=O)CCc1ccc(Cl)cc1Cl (stereo not given)	-7	.	.	.	1	.	.	.
O=C(NN1C(=O)c2ccc(-c3ccc4c(c3)C(=O)N(NC(=O)c3cccnc3)C4=O)cc2C1=O)c1cccnc1	7	-9	92*	-6	7	-9	39	33*
NC(=O)c1ccc(Nc2ccc([N+](=O)[O-])cc2[N+](=O)[O-])cc1	-10	-4	107*	12	2	-9	42	54*
Cc1ccccc1N(C(=O)c1snc(C(N)=O)c1N)C(C)C(=O)NC1CCCCC1 (stereo not given)	-21	-12	19	0	3	-13	.	.
CNC(=O)COC(=O)c1ccc([N+](=O)[O-])cc1Cl	-26	-10	120*	-2	1	-13	46	74*
C#Cc1ccc2c(c1)COc1c3ccccc3nn1-2	4	-26	84*	.	11	-27	60*	14
CC1=C(C(=O)OC2CCCCC2)C(c2ccc(C)o2)C2=C(CCCC2=O)N1 (stereo not given)	-6	-32	99*	9	0	-15	87*	-1
CCN1C(=O)/C(=C/c2cc(C)n(C)c2C)SC1=Nc1ccc(OC)cc1	2	-46	127*	1	8	-21	26	16
O=C(NNC(=S)NC(=O)c1ccccc1[N+](=O)[O-])c1ccccc1O	-11	-16	25	2	5	-19	.	.
CCn1c(=O)c2cc(C(=O)Nc3ccc(OC)cc3OC)sc2c2ccccc21	6	1	13	-19	0	-5	.	.
CCCOc1ccc(CNC(=O)c2ccc3c(c2)N(CC)CCS3)cc1	-9	-24	9	-5	0	-12	.	.
Cc1cc(Nc2cccc(Cl)c2Cl)n2ncnc2n1	-14	.	.	-21	0	.	.	.

Assay outcomes deposited in PubChem BioAssay by The Scripps Research Institute Molecular Screening Center.
